Test results: ChEMBL document CHEMBL1671644, “Inhibition of human immunodeficiency virus type 1 infection by the candidate microbicide dapivirine, a nonnucleoside reverse transcriptase inhibitor” (Antimicrob Agents Chemother, 2009)

Assays:
Type in all cases: functional
[1] = system: Human immunodeficiency virus 1; experiment: Antiviral activity against HIV-1 subtype CRF02_AG V022808 infected in human MT4 cells assessed as inhibition of viral replication relative to HIV-1 3B
How it was run: (§1)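 MT-4 cells (3 x 10^4/well) infected with site-directed mutants or recombinant clinical isolates (200 TCID50/well) with drug, cultured 3 to 5 days. Viability read by MTT colorimetric antivirogram assay. IC50 by nonlinear regression; fold change = IC50 for the test isolate / IC50 for wild-type HIV-1 IIIB tested in parallel (mean or median).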

[2] = system: Human immunodeficiency virus 1; experiment: Antiviral activity against HIV-1 subtype CRF02_AG V022825 infected in human MT4 cells assessed as inhibition of viral replication relative to HIV-1 3B; how it was run: as §1
[3] = system: Human immunodeficiency virus 1; experiment: Antiviral activity against HIV-1 subtype CRF02_AG V022826 infected in human MT4 cells assessed as inhibition of viral replication relative to HIV-1 3B; how it was run: as §1
[4] = system: Human immunodeficiency virus 1; experiment: Antiviral activity against HIV-1 subtype CRF02_AG V022830 infected in human MT4 cells assessed as inhibition of viral replication relative to HIV-1 3B; how it was run: as §1
[5] = system: Human immunodeficiency virus 1; experiment: Antiviral activity against HIV-1 subtype CRF01_AE V022820 infected in human MT4 cells assessed as inhibition of viral replication relative to HIV-1 3B; how it was run: as §1
[6] = system: Human immunodeficiency virus 1; experiment: Antiviral activity against HIV-1 subtype CRF01_AE V022821 infected in human MT4 cells assessed as inhibition of viral replication relative to HIV-1 3B
How it was run: (§2)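 Recombinant clinical HIV-1 isolates (200 TCID50/well) were tested in MT-4 cells (3 x 10^4/well) over 3–5 days, with an MTT viability read-out. IC50 was fitted by nonlinear regression. Fold change is the isolate IC50 divided by the HIV-1IIIB IC50, tested in parallel.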

[7] = system: Human immunodeficiency virus 1; experiment: Antiviral activity against HIV-1 subtype CRF01_AE V022822 infected in human MT4 cells assessed as inhibition of viral replication relative to HIV-1 3B; how it was run: as §1
[8] = system: Human immunodeficiency virus 1; experiment: Antiviral activity against HIV-1 subtype CRF01_AE V029521 infected in human MT4 cells assessed as inhibition of viral replication relative to HIV-1 3B; how it was run: as §2
[9] = system: Human immunodeficiency virus 1; experiment: Antiviral activity against HIV-1 subtype CRF01_AE V029525 infected in human MT4 cells assessed as inhibition of viral replication relative to HIV-1 3B; how it was run: as §2
[10] = system: Human immunodeficiency virus 1; experiment: Antiviral activity against HIV-1 subtype B V022807 infected in human MT4 cells assessed as inhibition of viral replication relative to HIV-1 3B; how it was run: as §2
[11] = system: Human immunodeficiency virus 1; experiment: Antiviral activity against HIV-1 subtype B V022809 infected in human MT4 cells assessed as inhibition of viral replication relative to HIV-1 3B; how it was run: as §1
[12] = system: Human immunodeficiency virus 1; experiment: Antiviral activity against HIV-1 subtype B V022810 harboring NNRTI A98S andK101R mutant infected in human MT4 cells assessed as inhibition of viral replication relative to HIV-1 3B; how it was run: as §1
[13] = system: Human immunodeficiency virus 1; experiment: Antiviral activity against HIV-1 subtype B V022811 infected in human MT4 cells assessed as inhibition of viral replication relative to HIV-1 3B; how it was run: as §2
[14] = system: Human immunodeficiency virus 1; experiment: Antiviral activity against HIV-1 subtype B V022812 harboring NNRTI V179I mutant infected in human MT4 cells assessed as inhibition of viral replication relative to HIV-1 3B; how it was run: as §1
[15] = system: Human immunodeficiency virus 1; experiment: Antiviral activity against HIV-1 subtype B V022813 infected in human MT4 cells assessed as inhibition of viral replication relative to HIV-1 3B; how it was run: as §1
[16] = system: Human immunodeficiency virus 1; experiment: Antiviral activity against HIV-1 subtype B V022814 infected in human MT4 cells assessed as inhibition of viral replication relative to HIV-1 3B; how it was run: as §1
[17] = system: Human immunodeficiency virus 1; experiment: Antiviral activity against HIV-1 subtype B V022815 infected in human MT4 cells assessed as inhibition of viral replication relative to HIV-1 3B; how it was run: as §2
[18] = system: Human immunodeficiency virus 1; experiment: Antiviral activity against HIV-1 subtype C V022816 infected in human MT4 cells assessed as inhibition of viral replication relative to HIV-1 3B; how it was run: as §2
[19] = system: Human immunodeficiency virus 1; experiment: Antiviral activity against HIV-1 subtype C V022829 infected in human MT4 cells assessed as inhibition of viral replication relative to HIV-1 3B; how it was run: as §1
[20] = system: Human immunodeficiency virus 1; experiment: Antiviral activity against HIV-1 subtype C V022831 infected in human MT4 cells assessed as inhibition of viral replication relative to HIV-1 3B; how it was run: as §1
[21] = system: Human immunodeficiency virus 1; experiment: Antiviral activity against HIV-1 subtype D V022832 infected in human MT4 cells assessed as inhibition of viral replication relative to HIV-1 3B; how it was run: as §1
[22] = system: Human immunodeficiency virus 1; experiment: Antiviral activity against HIV-1 subtype D V022818 infected in human MT4 cells assessed as inhibition of viral replication relative to HIV-1 3B; how it was run: as §1
[23] = system: Human immunodeficiency virus 1; experiment: Antiviral activity against HIV-1 subtype D V022819 infected in human MT4 cells assessed as inhibition of viral replication relative to HIV-1 3B; how it was run: as §1
[24] = system: Human immunodeficiency virus 1; experiment: Antiviral activity against HIV-1 subtype CRF05_DF V022823 infected in human MT4 cells assessed as inhibition of viral replication relative to HIV-1 3B; how it was run: as §1
[25] = system: Human immunodeficiency virus 1; experiment: Antiviral activity against HIV-1 subtype CRF05_DF V022824 harboring NNRTI V106I mutant infected in human MT4 cells assessed as inhibition of viral replication relative to HIV-1 3B; how it was run: as §1
[26] = system: Human immunodeficiency virus 1; experiment: Antiviral activity against HIV-1 subtype CRF05_DF V022833 harboring NNRTI V179I mutant infected in human MT4 cells assessed as inhibition of viral replication relative to HIV-1 3B; how it was run: as §1
[27] = system: Human immunodeficiency virus 1; experiment: Antiviral activity against HIV-1 subtype F V029522 infected in human MT4 cells assessed as inhibition of viral replication relative to HIV-1 3B; how it was run: as §1
[28] = system: Human immunodeficiency virus 1; experiment: Antiviral activity against HIV-1 subtype H V022827 harboring NNRTI V179I mutant infected in human MT4 cells assessed as inhibition of viral replication relative to HIV-1 3B; how it was run: as §1
[29] = system: Human immunodeficiency virus 1; experiment: Antiviral activity against HIV-1 subtype H V022828 harboring NNRTI K101Q and V179I mutant infected in human MT4 cells assessed as inhibition of viral replication relative to HIV-1 3B; how it was run: as §1
[30] = system: Human immunodeficiency virus 1; experiment: Antiviral activity against HIV-1 subtype H V029523 harboring NNRTI K101Q and V179I mutant infected in human MT4 cells assessed as inhibition of viral replication relative to HIV-1 3B; how it was run: as §1
[31] = system: Human immunodeficiency virus 1; experiment: Antiviral activity against HIV-1 subtype O V029524 harboring NNRTI A98G, V179E and Y181C mutant infected in human MT4 cells assessed as inhibition of viral replication relative to HIV-1 3B; how it was run: as §1
[32] = system: Human immunodeficiency virus 1; experiment: Antiviral activity against HIV-1 SM002 harboring NNTRI 181C mutant infected in human MT4 cells assessed as inhibition of viral replication relative to HIV-1 3B; how it was run: as §1
[33] = system: Human immunodeficiency virus 1; experiment: Antiviral activity against HIV-1 SM007 harboring NNTRI 103N mutant infected in human MT4 cells assessed as inhibition of viral replication relative to HIV-1 3B; how it was run: as §1
[34] = system: Human immunodeficiency virus 1; experiment: Antiviral activity against HIV-1 SM012 harboring NNTRI 108I mutant infected in human MT4 cells assessed as inhibition of viral replication relative to HIV-1 3B; how it was run: as §1
[35] = system: Human immunodeficiency virus 1; experiment: Antiviral activity against HIV-1 SM024 harboring NNTRI 190A mutant infected in human MT4 cells assessed as inhibition of viral replication relative to HIV-1 3B; how it was run: as §1
[36] = system: Human immunodeficiency virus 1; experiment: Antiviral activity against HIV-1 SM026 harboring NNTRI 103N and 181C mutant infected in human MT4 cells assessed as inhibition of viral replication relative to HIV-1 3B; how it was run: as §1
[37] = system: Human immunodeficiency virus 1; experiment: Antiviral activity against HIV-1 SM030 harboring NNTRI 100I mutant infected in human MT4 cells assessed as inhibition of viral replication relative to HIV-1 3B; how it was run: as §1
[38] = system: Human immunodeficiency virus 1; experiment: Antiviral activity against HIV-1 SM034 harboring NNTRI 188L mutant infected in human MT4 cells assessed as inhibition of viral replication relative to HIV-1 3B; how it was run: as §1
[39] = system: Human immunodeficiency virus 1; experiment: Antiviral activity against HIV-1 SM051 harboring NNTRI 100I and 103N mutant infected in human MT4 cells assessed as inhibition of viral replication relative to HIV-1 3B; how it was run: as §1
[40] = system: Human immunodeficiency virus 1; experiment: Antiviral activity against HIV-1 SM052 harboring NNTRI 101E and 103N mutant infected in human MT4 cells assessed as inhibition of viral replication relative to HIV-1 3B; how it was run: as §1
[41] = system: Human immunodeficiency virus 1; experiment: Antiviral activity against HIV-1 SM058 harboring NNTRI 227L and 106A mutant infected in human MT4 cells assessed as inhibition of viral replication relative to HIV-1 3B; how it was run: as §1

Cc1ccnc2c1NC(=O)c1cccnc1N2C1CC1 [NEVIRAPINE]
Ratio IC50 [1]: 0.8
Ratio IC50 [2]: 0.7
Ratio IC50 [3]: 0.4
Ratio IC50 [4]: 1.3
Ratio IC50 [5]: 1.3
Ratio IC50 [6]: 1.2
Ratio IC50 [7]: 0.8
Ratio IC50 [8]: 1.4
Ratio IC50 [9]: 7
Ratio IC50 [10]: 3.4
Ratio IC50 [11]: 5
Ratio IC50 [12]: 1.7
Ratio IC50 [13]: 3.4
Ratio IC50 [14]: 0.8
Ratio IC50 [15]: 1
Ratio IC50 [16]: 2.4
Ratio IC50 [17]: 1
Ratio IC50 [18]: 3.8
Ratio IC50 [19]: 0.6
Ratio IC50 [20]: 0.9
Ratio IC50 [21]: 0.9
Ratio IC50 [22]: 0.5
Ratio IC50 [23]: 1
Ratio IC50 [24]: 0.9
Ratio IC50 [25]: 3.1
Ratio IC50 [26]: 1.7
Ratio IC50 [27]: 2.1
Ratio IC50 [28]: 0.4
Ratio IC50 [29]: 1.1
Ratio IC50 [30]: 1.4
Ratio IC50 [31]: 89
Ratio IC50 [32]: 222
Ratio IC50 [33]: 22
Ratio IC50 [34]: 1
Ratio IC50 [35]: 96
Ratio IC50 [36]: 222
Ratio IC50 [37]: 5
Ratio IC50 [38]: 222
Ratio IC50 [39]: 22
Ratio IC50 [40]: 22
Ratio IC50 [41]: 22

CC(C)Nc1cccnc1N1CCN(C(=O)c2cc3cc(NS(C)(=O)=O)ccc3[nH]2)CC1 [DELAVIRDINE]
Ratio IC50 [1]: 0.6
Ratio IC50 [2]: 1.9
Ratio IC50 [3]: 1.3
Ratio IC50 [4]: 0.9
Ratio IC50 [6]: 2.3
Ratio IC50 [7]: 2.7
Ratio IC50 [8]: 4.4
Ratio IC50 [9]: 20
Ratio IC50 [10]: 3.6
Ratio IC50 [11]: 2.6
Ratio IC50 [12]: 2.7
Ratio IC50 [13]: 3.7
Ratio IC50 [14]: 6
Ratio IC50 [15]: 0.7
Ratio IC50 [16]: 1.9
Ratio IC50 [17]: 4.9
Ratio IC50 [18]: 5.3
Ratio IC50 [19]: 2.7
Ratio IC50 [20]: 2.6
Ratio IC50 [21]: 1.1
Ratio IC50 [22]: 0.9
Ratio IC50 [23]: 2.3
Ratio IC50 [24]: 0.6
Ratio IC50 [25]: 1.3
Ratio IC50 [26]: 0.6
Ratio IC50 [28]: 0.3
Ratio IC50 [29]: 2
Ratio IC50 [30]: 2.6
Ratio IC50 [31]: 140
Ratio IC50 [32]: 83
Ratio IC50 [33]: 105
Ratio IC50 [34]: 2
Ratio IC50 [35]: 2
Ratio IC50 [36]: 621
Ratio IC50 [37]: 215
Ratio IC50 [38]: 12
Ratio IC50 [39]: 621
Ratio IC50 [40]: 90
Ratio IC50 [41]: 10
